Reference: ChEMBL document CHEMBL1154067, “Antiviral and cytotoxic activities of aminoarylazo compounds and aryltriazene derivatives” (Bioorg Med Chem, 2009)
Calls of active or inactive are those of the source.

Tests used:
[1] = Cytotoxicity against hamster BHK21 cells assessed as reduction in cell viability after 48 to 96 hrs by MTT assay; type: cell-based, Mesocricetus auratus, BHK-21; conditions: bhk-21
Summary of the method: (§1)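 Mock-infected cells in maintenance medium, MDBK at 6 × 10^5 and BHK at 1 × 10^6 cells/mL initial density, with or without serial compound dilutions. Run in parallel with antiviral assays. Viability by MTT after 48–96 h at 37 °C, 5% CO2. CC50 = concentration reducing viability 50%.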

MT4 = assay: Cytotoxicity against human MT4 cells after 96 hrs by MTT assay; type: cell-based; conditions: mt4, 96 h
Summary of the method: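 Exponentially growing mock-infected MT-4 seeded at 1 × 10^5 cells/mL in RPMI-1640 with 10% FCS, penicillin and streptomycin. Incubated with or without serial compound dilutions at 37 °C, 5% CO2. Viability by MTT after 96 h. CC50 = concentration reducing viability 50%.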

[2] = system: Vesicular stomatitis virus; assay: Antiviral activity against Vesicular stomatitis virus after 2 days by plaque reduction assay; type: functional, organism-based
Yellow fever virus = assay: Antiviral activity against Yellow fever virus infected in BHK-21 cells assessed as inhibition of virus-induced cytopathicity after 3 to 4 days by MTT assay; type: functional, organism-based
[3] = Cytotoxicity against MDBK cells after 48 to 96 hrs by MTT assay; type: cell-based, Bos taurus; conditions: cattle, mdbk; summary of the method: as §1
[4] = system: Respiratory syncytial virus; assay: Antiviral activity against Respiratory syncytial virus A2 infected in Vero-76 cells after 5 days by plaque reduction assay; type: functional, organism-based; conditions: human respiratory syncytial virus, A2, Vero 76, 120 h
Poliovirus 1 = assay: Antiviral activity against Human poliovirus 1 strain Sabin after 2 days by plaque reduction assay; type: functional; conditions: for EC50: Enterovirus C, 48 h
Coxsackievirus B2 = assay: Antiviral activity against Coxsackie virus type B2 virus infected in african green monkey Vero-76 cells after 3 days by plaque reduction assay; type: functional, organism-based; conditions: Enterovirus B, Vero 76, 72 h
Summary of the method: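 Vero 76 cells seeded at 2 × 10^5 cells/well, grown overnight to confluence at 37 °C in 5% CO2, then infected at 50–100 PFU/well. Unadsorbed virus removed. Overlay of DMEM with 1% inactivated FCS and 0.75% methylcellulose, with or without serial compound dilutions. After 3 days at 37 °C, fixed and stained with crystal violet in PBS/50% ethanol; plaques counted. EC50 is the concentration reducing plaque number by 50%.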

[5] = system: Mammalian orthoreovirus 1; assay: Antiviral activity against Reovirus-1 infected in BHK-21 cells assessed as inhibition of virus-induced cytopathicity after 3 to 4 days by MTT assay; type: functional, organism-based; conditions: Mammalian orthoreovirus 1, BHK-21
Summary of the method: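 BHK-21 cells seeded at 5 × 10^4 cells/well, grown overnight to confluent monolayers at 37 °C in 5% CO2, then infected at m.o.i. 0.01 in serum-free medium. One hour later, MEM Earle's with 1% final inactivated FCS added, with or without serial compound dilutions. Viability read by MTT after 3–4 days at 37 °C. EC50 is the concentration giving 50% protection from cytopathogenicity.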

[6] = system: Bovine viral diarrhea virus 1; assay: Antiviral activity against Bovine viral diarrhea virus infected in MDBK cells assessed as inhibition of virus-induced cytopathicity after 3 to 4 days by MTT assay; type: functional, organism-based; conditions: Bovine viral diarrhea virus isolates and strains
[7] = system: Human immunodeficiency virus 1; assay: Antiviral activity against HIV1 infected in human MT4 cells assessed as inhibition of virus-induced cytopathicity after 4 days by MTT assay; type: functional, organism-based
Vaccinia virus = assay: Antiviral activity against Vaccinia virus after 3 days by plaque reduction assay; type: functional, organism-based; conditions: Orthopoxvirus vaccinia
Human alphaherpesvirus 1 = assay: Antiviral activity against HSV1 infected in Vero-76 cells after 3 days by plaque reduction assay; type: functional, organism-based; conditions: Human alphaherpesvirus 1, Vero 76, 72 h
Vero = assay: Cytotoxicity against african green monkey Vero 76 cells by crystal violet staining; type: cell-based; conditions: chlorocebus sabaeus, vero
Summary of the method: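 Mock-infected Vero 76 seeded at 4 × 10^5 cells/mL, run in parallel with plaque assays, with or without serial compound dilutions. Cell number of monolayers determined by crystal violet staining. CC50 = concentration reducing viable cell number 50%.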

## FC(F)(F)c1cccc(N/N=N/c2ccccc2)c1
[1]
  CC50: > 100 µM
MT4
  CC50: > 100 µM
[2]
  Activity: inactive
Yellow fever virus
  EC50: ≥ 100 µM
[3]
  CC50: > 100 µM
[4]
  EC50: 3 µM
Poliovirus 1
  EC50: > 15 µM
Coxsackievirus B2
  EC50: 8 µM
[5]
  EC50: > 100 µM
[6]
  EC50: > 100 µM
[7]
  inhibition: inactive
Vaccinia virus
  Activity: inactive
Human alphaherpesvirus 1
  EC50: > 15 µM
Vero
  CC50: 15 µM

## FC(F)(F)c1cccc(/N=N/c2ccc(NC[C@@H]3CCCN4CCCC[C@H]34)c3c2CCCC3)c1
[1]
  CC50: 14 µM
MT4
  CC50: 15 µM
[2]
  Activity: inactive
Yellow fever virus
  EC50: > 14 µM
[3]
  CC50: 30 µM
[4]
  EC50: > 50 µM
Poliovirus 1
  Activity: inactive
Coxsackievirus B2
  EC50: > 50 µM
[5]
  EC50: > 14 µM
[6]
  EC50: 7 µM
[7]
  inhibition: inactive
Vaccinia virus
  Activity: inactive
Human alphaherpesvirus 1
  EC50: > 50 µM
Vero
  CC50: 50 µM

## CN(C)CCCN(/N=N/c1ccc([N+](=O)[O-])cc1)c1ccccc1
[1]
  CC50: 36 µM
MT4
  CC50: 20 µM
[2]
  Activity: inactive
Yellow fever virus
  EC50: ≥ 36 µM
[3]
  CC50: 39 µM
[4]
  EC50: > 40 µM
Poliovirus 1
  EC50: > 40 µM
Coxsackievirus B2
  EC50: > 40 µM
[5]
  EC50: > 36 µM
[6]
  EC50: ≥ 39 µM
[7]
  inhibition: inactive
Vaccinia virus
  Activity: inactive
Human alphaherpesvirus 1
  EC50: > 40 µM
Vero
  CC50: 40 µM

## Cc1c(/N=N/c2cccc(C(F)(F)F)c2)ccc(NC[C@@H]2CCCN3CCCC[C@H]23)c1C
[1]
  CC50: ≥ 100 µM
MT4
  CC50: 77 µM
[2]
  Activity: inactive
Yellow fever virus
  EC50: > 100 µM
[3]
  CC50: 52 µM
[4]
  EC50: > 80 µM
Poliovirus 1
  Activity: inactive
Coxsackievirus B2
  EC50: > 80 µM
[5]
  EC50: > 100 µM
[6]
  EC50: 7 µM
[7]
  inhibition: inactive
Vaccinia virus
  Activity: inactive
Human alphaherpesvirus 1
  EC50: > 80 µM
Vero
  CC50: 80 µM

## CN(C)CCCNc1ccc(/N=N/c2ccc([N+](=O)[O-])cc2)cc1
[1]
  CC50: > 100 µM
MT4
  CC50: 19 µM
[2]
  Activity: inactive
Yellow fever virus
  EC50: > 100 µM
[3]
  CC50: > 100 µM
[4]
  EC50: > 60 µM
Poliovirus 1
  Activity: inactive
Coxsackievirus B2
  EC50: > 60 µM
[5]
  EC50: > 100 µM
[6]
  EC50: > 100 µM
[7]
  inhibition: inactive
Vaccinia virus
  Activity: inactive
Human alphaherpesvirus 1
  EC50: > 60 µM
Vero
  CC50: 60 µM

## O=[N+]([O-])c1cccc(/N=N/Nc2cccc([N+](=O)[O-])c2)c1
[1]
  CC50: > 100 µM
MT4
  CC50: > 100 µM
[2]
  Activity: inactive
Yellow fever virus
  EC50: > 100 µM
[3]
  CC50: > 100 µM
[4]
  EC50: > 100 µM
Poliovirus 1
  EC50: > 100 µM
Coxsackievirus B2
  EC50: > 100 µM
[5]
  EC50: > 100 µM
[6]
  EC50: > 100 µM
[7]
  inhibition: inactive
Vaccinia virus
  Activity: inactive
Human alphaherpesvirus 1
  EC50: > 100 µM
Vero
  CC50: > 100 µM

## Cc1c(/N=N/c2ccccc2)ccc(NC[C@@H]2CCCN3CCCC[C@H]23)c1C
[1]
  CC50: 47 µM
MT4
  CC50: 31 µM
[2]
  Activity: inactive
Yellow fever virus
  EC50: 9 µM
[3]
  CC50: 48 µM
[4]
  EC50: > 60 µM
Poliovirus 1
  Activity: inactive
Coxsackievirus B2
  EC50: > 60 µM
[5]
  EC50: > 47 µM
[6]
  EC50: 2.5 µM
[7]
  inhibition: inactive
Vaccinia virus
  Activity: inactive
Human alphaherpesvirus 1
  EC50: > 60 µM
Vero
  CC50: 60 µM

## CN(C)CCCNc1ccc(/N=N/c2cccc([N+](=O)[O-])c2)cc1
[1]
  CC50: 20 µM
MT4
  CC50: 14 µM
[2]
  Activity: inactive
Yellow fever virus
  EC50: 7 µM
[3]
  CC50: 33 µM
[4]
  EC50: > 25 µM
Poliovirus 1
  Activity: inactive
Coxsackievirus B2
  EC50: 11 µM
[5]
  EC50: > 20 µM
[6]
  EC50: 16 µM
[7]
  inhibition: inactive
Vaccinia virus
  Activity: inactive
Human alphaherpesvirus 1
  EC50: 6 µM
Vero
  CC50: 25 µM

## Brc1ccc(Cn2ccc3nc(-c4ccccc4)nc-3c2)cc1
[6]
  EC50: 0.03 µM

## CCCN(CCC)CCSc1n[nH]c2c3ccccc3nc-2n1
[6]
  EC50: 0.03 µM

## NCCCC[C@H](N)C(=O)Nc1cccc(-c2ccc(NC(=O)Nc3nc4ccccc4s3)nc2)c1
[6]
  EC50: 0.6 µM
